Laboratory results as given in ChEMBL document CHEMBL2375340, “Cytotoxic bisbenzylisoquinoline alkaloids from Stephania epigaea” (J Nat Prod, 2013).

Legend:
Format in all cases: functional, cell-based
[1] = test system: SW480; assay: Cytotoxicity against human SW480 cells after 48 hrs by MTS assay; conditions: SW480, 48 h
Outline: (§1)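 Cells kept in RPMI 1640 with 10% FBS and 100 U/mL penicillin/streptomycin, 37 °C, 5% CO2. Seeded at 5 × 10^3/well with test samples at various concentrations for 48 h. MTS (5 mg/mL in PBS) added, 4 h more. Medium partly replaced by 20% SDS overnight to dissolve formazan. Absorbance read at 570 nm. IC50 calculated by Reed and Muench method. Cisplatin served as positive control.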

[2] = test system: SMMC-7721; assay: Cytotoxicity against human SMMC7721 cells after 48 hrs by MTS assay; conditions: SMMC-7721, 48 h; outline: as §1
[3] = test system: MCF7; assay: Cytotoxicity against human MCF7 cells after 48 hrs by MTS assay; conditions: MCF7, 48 h; outline: as §1
[4] = test system: HL-60; assay: Cytotoxicity against human HL60 cells after 48 hrs by MTS assay; conditions: HL-60, 48 h; outline: as §1
[5] = Cytotoxicity against human ECA109 cells after 48 hrs by MTT assay; conditions: ECa-109, 48 h
Outline: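 Cells grown in RPMI 1640 with 10% FBS and 100 U/mL penicillin/streptomycin, humidified 5% CO2, 37 °C. Plated 5 × 10^3/well, exposed to test samples at various concentrations for 48 h. MTT then added in place of MTS, 4 h further. Formazan dissolved overnight in 20% SDS, A570 measured. IC50 by Reed and Muench method. Tanespimycin (17AAG) was the positive control.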

[6] = test system: A549; assay: Cytotoxicity against human A549 cells after 48 hrs by MTS assay; conditions: A549, 48 h; outline: as §1

SMILES	IC50 [1]	IC50 [2]	IC50 [3]	IC50 [4]	IC50 [5]	IC50 [6]
COc1ccc2cc1Oc1ccc(cc1)C[C@H]1c3c(cc4c(c3Oc3cc5c(cc3OC)CCN=C5C2)OCO4)CC[N@@+]1(C)[O-]	> 10 µM	> 10 µM	> 10 µM	> 10 µM	10 µM	> 10 µM
COc1ccc2cc1Oc1ccc(cc1)C[C@H]1c3c(cc4c(c3Oc3cc5c(cc3OC)CCN[C@@H]5C2)OCO4)CCN1C	3.7 µM	4.8 µM	2.3 µM	2.8 µM	3.2 µM	3.7 µM
COc1ccc2cc1Oc1ccc(cc1)C[C@H]1c3c(cc4c(c3Oc3cc5c(cc3OC)CCN(C)[C@@H]5C2)OCO4)CCN1C [CEPHARANTHINE]	4.7 µM	9.9 µM	2.9 µM	9.2 µM	> 10 µM	5 µM
COc1ccc2cc1Oc1ccc(cc1)C[C@H]1c3cc(c(OC)cc3CCN1C)Oc1c(O)c(OC)cc3c1[C@H](C2)N(C)CC3 [FANGCHINOLINE]	> 10 µM	> 10 µM	5 µM	> 10 µM	> 10 µM	> 10 µM
COc1ccc2cc1Oc1ccc(cc1)C[C@H]1c3c(cc(OC)c(O)c3Oc3cc4c(cc3OC)CCN(C)[C@@H]4C2)CCN1C [HOMOAROMOLINE]	> 10 µM	> 10 µM	9.5 µM	> 10 µM	> 10 µM	> 10 µM
C=CCNC1=C2C[C@@H](C)C[C@H](OC)[C@H](O)[C@@H](C)/C=C(\C)[C@H](OC(N)=O)[C@@H](OC)/C=C\C=C(/C)C(=O)NC(=CC1=O)C2=O [TANESPIMYCIN]	–	–	–	–	1.1 µM	–
